In experiment [1] the target is T1, Somatostatin receptor type 5 (Homo sapiens, UniProt P35346). As to the kind of experiment: Inhibition of somatostatin binding to sst5 receptor at 1 uM in radioligand binding assay ([125I]Tyr11-SRIF) in membranes from CHO-K1 cells. The class given is cell membranes. A digest of the protocol:
(§1)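 Competitive binding against [125I]-Tyr11-SRIF on membranes from CHO-K1 cells expressing human sst1–sst5, with each test compound at a single concentration. Nonspecific binding was defined with unlabelled SRIF. Incubations were stopped by rapid filtration through 0.5% PEI-soaked glass-fibre filters, then three washes in 50 mM Tris-HCl pH 7.4 with 5 mg/mL BSA. Filter radioactivity was gamma counted.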

Experiment [2] deals with T2, Somatostatin receptor type 1 (Homo sapiens, UniProt P30872). As to the kind of experiment: Inhibition of somatostatin binding to sst1 receptor at 1 uM in radioligand binding assay ([125I]Tyr11-SRIF) in membranes from CHO-K1 cells. The class given is cell membranes. The procedure, abridged:
as §1

For experiment [3], the target named is T3, Somatostatin receptor type 2 (Homo sapiens, UniProt P30874). As to the kind of experiment: Inhibition of somatostatin binding to sst2 receptor at 1 uM in radioligand binding assay ([125I]Tyr11-SRIF) in membranes from CHO-K1 cells. The class given is cell membranes. A digest of the protocol:
as §1

Experiment [4] addresses T4, Somatostatin receptor type 3 (Homo sapiens, UniProt P32745). As to the kind of experiment: Inhibition of somatostatin binding to sst3 receptor at 1 uM in radioligand binding assay ([125I]Tyr11-SRIF) in membranes from CHO-K1 cells. The class given is cell membranes. The procedure, abridged: as §1
Experiment [5] has as its target T5, Somatostatin receptor type 4 (Homo sapiens, UniProt P31391). As to the kind of experiment: Inhibition of somatostatin binding to sst4 receptor at 1 uM in radioligand binding assay ([125I]Tyr11-SRIF) in membranes from CHO-K1 cells. The class given is cell membranes. The procedure, abridged:
as §1

For experiment [6], the target named is T1, Somatostatin receptor type 5. As to the kind of experiment: Inhibitory concentration required for somatostatin 5 receptor in radioligand binding assay ([125I]-Tyr11-SRIF). The procedure, abridged:
(§2)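 IC50 values were determined by displacement of [125I]-Tyr11-SRIF on membranes from CHO-K1 cells expressing the relevant human sst subtype. Unlabelled SRIF defined nonspecific binding. Bound ligand was separated by rapid filtration on glass-fibre filters pre-soaked in 0.5% PEI. Filters were washed three times with 50 mM Tris-HCl pH 7.4 containing 5 mg/mL BSA and gamma counted.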

Experiment [7] concerns the target T4, Somatostatin receptor type 3. As to the kind of experiment: Inhibitory concentration required for somatostatin 3 receptor in radioligand binding assay ([125I]Tyr11-SRIF). A digest of the protocol: as §2
Experiment [8] addresses T3, Somatostatin receptor type 2. Briefly: Inhibitory concentration required for somatostatin 2 receptor in radioligand binding assay ([125I]Tyr11-SRIF). A digest of the protocol: as §2
In experiment [9] the target is T5, Somatostatin receptor type 4. As to the kind of experiment: Inhibitory concentration required for somatostatin 4 receptor in radioligand binding assay ([125I]Tyr11-SRIF). The procedure, abridged:
as §2

In experiment [10] the target is T2, Somatostatin receptor type 1. As to the kind of experiment: Inhibitory concentration required for somatostatin 1 receptor in radioligand binding assay ([125I]Tyr11-SRIF). The procedure, abridged: as §2

T1 sequence (P35346 whole entry): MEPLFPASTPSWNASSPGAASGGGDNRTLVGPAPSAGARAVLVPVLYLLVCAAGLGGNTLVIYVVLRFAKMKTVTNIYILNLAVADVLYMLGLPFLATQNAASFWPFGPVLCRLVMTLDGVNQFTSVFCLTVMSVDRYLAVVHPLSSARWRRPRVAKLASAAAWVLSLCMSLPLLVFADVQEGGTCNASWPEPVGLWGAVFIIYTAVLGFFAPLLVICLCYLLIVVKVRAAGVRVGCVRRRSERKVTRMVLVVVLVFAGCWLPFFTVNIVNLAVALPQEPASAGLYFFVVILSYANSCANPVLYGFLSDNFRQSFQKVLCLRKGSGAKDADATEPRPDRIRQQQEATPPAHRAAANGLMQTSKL
T5 sequence (P31391 whole entry): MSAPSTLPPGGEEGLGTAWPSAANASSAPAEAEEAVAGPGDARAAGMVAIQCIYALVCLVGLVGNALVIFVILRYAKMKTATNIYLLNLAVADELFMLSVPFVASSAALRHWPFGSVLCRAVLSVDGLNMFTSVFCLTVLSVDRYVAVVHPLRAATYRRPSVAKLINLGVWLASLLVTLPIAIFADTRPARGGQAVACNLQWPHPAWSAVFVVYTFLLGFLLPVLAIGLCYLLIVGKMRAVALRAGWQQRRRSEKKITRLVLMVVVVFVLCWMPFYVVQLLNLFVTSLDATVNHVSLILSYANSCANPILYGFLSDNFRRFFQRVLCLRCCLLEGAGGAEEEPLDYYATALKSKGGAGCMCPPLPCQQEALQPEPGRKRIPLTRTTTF
T3 sequence (P30874 whole entry): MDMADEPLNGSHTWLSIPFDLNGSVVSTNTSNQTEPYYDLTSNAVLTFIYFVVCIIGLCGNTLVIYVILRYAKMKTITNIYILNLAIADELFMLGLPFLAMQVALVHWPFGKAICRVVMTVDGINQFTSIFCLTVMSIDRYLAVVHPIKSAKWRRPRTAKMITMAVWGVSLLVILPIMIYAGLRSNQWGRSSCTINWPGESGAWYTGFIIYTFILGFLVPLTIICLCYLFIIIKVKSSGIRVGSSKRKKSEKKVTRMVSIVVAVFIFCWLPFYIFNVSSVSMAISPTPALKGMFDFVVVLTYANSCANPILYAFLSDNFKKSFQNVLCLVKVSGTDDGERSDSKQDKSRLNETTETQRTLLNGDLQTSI
T2 sequence (P30872 whole entry): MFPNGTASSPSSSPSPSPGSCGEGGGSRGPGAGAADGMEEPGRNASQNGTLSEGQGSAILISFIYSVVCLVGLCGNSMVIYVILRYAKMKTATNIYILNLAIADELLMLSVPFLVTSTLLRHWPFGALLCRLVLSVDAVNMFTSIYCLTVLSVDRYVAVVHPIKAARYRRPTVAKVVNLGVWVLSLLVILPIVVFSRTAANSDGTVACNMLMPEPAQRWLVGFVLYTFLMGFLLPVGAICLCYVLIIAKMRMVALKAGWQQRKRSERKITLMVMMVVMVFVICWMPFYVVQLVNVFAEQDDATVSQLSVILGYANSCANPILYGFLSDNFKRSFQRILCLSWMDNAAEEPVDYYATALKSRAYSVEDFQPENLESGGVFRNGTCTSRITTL
T4 sequence (P32745 whole entry): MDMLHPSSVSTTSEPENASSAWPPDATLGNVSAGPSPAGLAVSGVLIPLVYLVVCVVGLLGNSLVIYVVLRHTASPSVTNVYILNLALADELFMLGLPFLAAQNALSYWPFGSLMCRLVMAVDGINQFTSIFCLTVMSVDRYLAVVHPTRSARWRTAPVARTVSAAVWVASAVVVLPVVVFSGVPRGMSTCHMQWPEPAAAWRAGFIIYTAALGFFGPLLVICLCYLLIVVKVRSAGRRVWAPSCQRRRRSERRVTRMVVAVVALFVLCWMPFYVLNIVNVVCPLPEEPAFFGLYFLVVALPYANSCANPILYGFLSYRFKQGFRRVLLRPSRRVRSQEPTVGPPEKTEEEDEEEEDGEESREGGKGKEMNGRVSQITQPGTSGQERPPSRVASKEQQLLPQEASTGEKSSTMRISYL

Regarding `NCC[C@@H]1C[C@@H]2C(=O)N(Cc3cccc4ccccc34)CCS[C@H](Cc3c[nH]c4ccccc34)C(=O)N2C1`, the inhibition (in general, the change of the read-out against control, counted positive when it falls) was determined as 56% in [1]; 13% in experiment [2]; 7% in experiment [3]; 19% in experiment [4]; 12% in experiment [5].
For the compound `NCCCC1CCCN2C(=O)[C@@H](Cc3c[nH]c4ccccc34)SCCN(Cc3cccc4ccccc34)C(=O)C12` (stereo not given in full), the inhibition in experiment [1] turned out to be 89%; in experiment [2], 64%; in experiment [3], 74%; in experiment [4], 44%; in experiment [5], 99%. The IC50 (commonly the concentration at which inhibition is half-maximal) was determined as 41 nM in [6]; 1260 nM in experiment [7]; 275 nM in experiment [8]; 41 nM in experiment [9]; 407 nM in experiment [10].
Consider `NCCCC[C@H]1NC(=O)[C@@H](Cc2c[nH]c3ccccc23)SCCN(Cc2cccc3ccccc23)C1=O`, for which the inhibition in [1] is 99%; in experiment [2] it was 64%; in experiment [3], 33%; in experiment [4], 42%; in [5], 43%. Also, the IC50 in [6] was found to be 87 nM; in experiment [7] it was 3090 nM; in [8] it was 1590 nM; in [9], 1050 nM; in [10], 501 nM.
For `NCC[C@H]1C[C@@H]2C(=O)N(Cc3cccc4ccccc34)CCS[C@H](Cc3c[nH]c4ccccc34)C(=O)N2C1`, the inhibition stood at 50% in [1]; 28% in experiment [2]; 20% in experiment [3]; 16% in [4]; 17% in experiment [5].
As to `NCCCC[C@H]1NC(=O)[C@@H](Cc2c[nH]c3ccccc23)Sc2ccccc2CN(Cc2cccc3ccccc23)C1=O`, the inhibition is 64% in [1]; 36% in experiment [2]; 7% in experiment [3]; 13% in [4]; 41% in [5].

(Values after ChEMBL document CHEMBL1132841, “Optimization of a somatostatin mimetic via constrained amino acid and backbone incorporation” (Bioorg Med Chem Lett, 2000).)
